Experimental data from ChEMBL document CHEMBL5230178, “6-Bromoindirubin-3'-oxime derivatives are highly active colistin adjuvants against Klebsiella pneumoniae” (RSC Med Chem, 2023).
Calls of active or inactive are those of the source. The rule behind the calls is not given here.

How the values were obtained:
Klebsiella pneumoniae [1] = assay: Antibacterial activity against Klebsiella pneumoniae B9 assessed as inhibition of bacterial growth incubated for 16 hrs by broth microdilution method; assay type: functional
Method in brief: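 Broth microdilution in CAMHB. Six-hour culture diluted to 5×10^5 CFU/mL, compound added from DMSO stock, two-fold serial dilution. MIC is the lowest concentration giving 90% growth inhibition versus untreated wells. Run in duplicate, repeated at least twice.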

Klebsiella pneumoniae [2] = assay: Potentiation of colistin-induced antibacterial activity against colistin resistant Klebsiella pneumoniae B9 assessed as colistin MIC at 5 uM incubated for 16 hrs by broth microdilution method; assay type: functional
Method in brief: (§1)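 Bacteria grown 6 h in CAMHB, diluted to 5×10^5 CFU/mL. Fixed adjuvant concentration added from DMSO stock; an undosed aliquot gives the colistin MIC alone. Colistin serially two-fold diluted in the compound-dosed suspension. MIC taken at 90% growth inhibition versus untreated wells. Fold change is colistin MIC alone over MIC with adjuvant. Duplicate, repeated at least twice.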

Klebsiella pneumoniae [3] = assay: Potentiation of colistin-induced antibacterial activity against colistin-resistant Klebsiella pneumoniae B9 assessed as fold change in colistin MIC at 5 uM incubated for 16 hrs by broth microdilution method; assay type: functional; method in brief: as §1
Klebsiella pneumoniae [4] = assay: Potentiation of colistin-induced antibacterial activity against colistin-resistant Klebsiella pneumoniae B9 assessed as colistin MIC at 3 uM incubated for 16 hrs by broth microdilution method; assay type: functional; method in brief: as §1
Klebsiella pneumoniae [5] = assay: Potentiation of colistin-induced antibacterial activity against colistin-resistant Klebsiella pneumoniae B9 assessed as fold change in colistin MIC at 3 uM incubated for 16 hrs by broth microdilution method; assay type: functional; method in brief: as §1
Klebsiella pneumoniae [6] = assay: Potentiation of colistin-induced antibacterial activity against colistin-resistant Klebsiella pneumoniae B9 assessed as colistin MIC at 1 uM incubated for 16 hrs by broth microdilution method; assay type: functional; method in brief: as §1
Klebsiella pneumoniae [7] = assay: Potentiation of colistin-induced antibacterial activity against colistin-resistant Klebsiella pneumoniae B9 assessed as fold change in colistin MIC at 1 uM incubated for 16 hrs by broth microdilution method; assay type: functional; method in brief: as §1
Klebsiella pneumoniae [8] = assay: Potentiation of colistin-induced antibacterial activity against colistin resistant Klebsiella pneumoniae C3 assessed as colistin MIC at 5 uM incubated for 16 hrs by broth microdilution method; assay type: functional; method in brief: as §1
Klebsiella pneumoniae [9] = assay: Potentiation of colistin-induced antibacterial activity against colistin resistant Klebsiella pneumoniae F9 assessed as colistin MIC at 5 uM incubated for 16 hrs by broth microdilution method; assay type: functional; method in brief: as §1
Klebsiella pneumoniae [10] = assay: Potentiation of colistin-induced antibacterial activity against colistin resistant Klebsiella pneumoniae I2 assessed as colistin MIC at 5 uM incubated for 16 hrs by broth microdilution method; assay type: functional; method in brief: as §1
Klebsiella pneumoniae [11] = assay: Potentiation of colistin-induced antibacterial activity against colistin resistant Klebsiella pneumoniae F2210291 harbouring mcr-1 gene assessed as colistin MIC at 5 uM incubated for 16 hrs by broth microdilution method; assay type: functional; method in brief: as §1
Acinetobacter baumannii [12] = assay: Antimicrobial activity against colistin resistant Acinetobacter baumannii 3941 assessed as inhibition of microbial growth incubated for 16 hrs by broth microdilution method; assay type: functional, organism-based
Method in brief: (§2)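 Bacteria grown 6 h in cation-adjusted Mueller Hinton broth (CAMHB), subcultured to 5×10^5 CFU/mL. Compound added from DMSO stock and serially two-fold diluted in the culture. Incubated stationary at 37 °C for 16 h. MIC taken as the lowest concentration giving 90% growth inhibition versus untreated wells. Duplicate, repeated at least twice.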

Escherichia coli [13] = assay: Antimicrobial activity against colistin resistant Escherichia coli 25922 harbouring mcr-1 gene assessed as inhibition of microbial growth incubated for 16 hrs by broth microdilution method; assay type: functional, organism-based; method in brief: as §2
Pseudomonas aeruginosa [14] = assay: Antimicrobial activity against colistin resistant Pseudomonas aeruginosa TRPA 162 assessed as inhibition of microbial growth incubated for 16 hrs by broth microdilution method; assay type: functional, organism-based; method in brief: as §2
Acinetobacter baumannii [15] = assay: Potentiation of colistin-induced antimicrobial activity against colistin resistant Acinetobacter baumannii 3941 assessed as assessed as colistin MIC at 5 uM incubated for 16 hrs by broth microdilution method; assay type: functional; method in brief: as §1
Pseudomonas aeruginosa [16] = assay: Potentiation of colistin-induced antimicrobial activity against colistin-resistant Pseudomonas aeruginosa TRPA 162 assessed as colistin MIC at 5 uM incubated for 16 hrs by broth microdilution method; assay type: functional; method in brief: as §1
Escherichia coli [17] = assay: Potentiation of colistin-induced antimicrobial activity against colistin resistant Escherichia coli 25922 harbouring mcr-1 gene assessed as colistin MIC at 5 uM incubated for 16 hrs by broth microdilution method; assay type: functional; method in brief: as §1
Klebsiella pneumoniae [18] = assay: Antibacterial activity against Klebsiella pneumoniae B9 assessed as inhibition of bacterial growth at 5 uM measured upto 24 hrs by time-kill assay; assay type: functional, organism-based
Method in brief: (§3)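 Overnight CAMHB culture subcultured to 5×10^5 CFU/mL in fresh CAMHB, split into 4 mL aliquots. Dosed with carrier only, adjuvant, colistin, or adjuvant plus colistin. Shaken at 37 °C. At 2, 4, 6, 8 and 24 h, 100 µL sampled, ten-fold serially diluted in CAMHB up to 7 times, plated on LB Lennox agar, incubated overnight at 37 °C, colonies counted.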

Klebsiella pneumoniae [19] = assay: Synergistic antibacterial activity against Klebsiella pneumoniae B9 assessed as reduction in colony forming unit measured per ml at 5 uM measured after 8 hrs in the presence of 0.5 ug/ml of colistin by time-kill assay; assay type: functional; method in brief: as §3
Klebsiella pneumoniae [20] = assay: Synergistic antibacterial activity against Klebsiella pneumoniae B9 assessed as reduction in colony forming unit measured per ml at 5 uM measured after 2 hrs in the presence of 2 ug/ml of colistin by time-kill assay; assay type: functional; method in brief: as §3
Klebsiella pneumoniae [21] = assay: Synergistic antibacterial activity against Klebsiella pneumoniae B9 assessed as reduction in colony forming unit measured per ml at 5 uM measured after 24 hrs in the presence of 2 ug/ml of colistin by time-kill assay; assay type: functional; method in brief: as §3
Klebsiella pneumoniae [22] = assay: Synergistic antibacterial activity against Klebsiella pneumoniae B9 assessed as reduction in colony forming unit at 5 uM measured at 6 to 24 hrs in the presence of 4 ug/ml of colistin by time-kill assay; assay type: functional, organism-based; details: time 6-24 hrs; method in brief: as §3
[23] = Hemolytic activity in sheep RBC assessed as hemolysis upto 400 uM incubated for 1 hrs by UV-Vis spectrophotometric analysis; assay type: toxicity, cell-based, Ovis aries; details: erythrocyte
Method in brief: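 Defibrinated sheep blood cells washed three times in PBS by centrifugation (10 min, 10,000 rpm), resuspended in 10 mL PBS, compound added. PBS served as 0% lysis and 1% Triton X-100 as 100% lysis. Shaken at 200 rpm, 37 °C, 1 h, then centrifuged. Supernatant diluted 40-fold in water, absorbance read at 540 nm.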

Klebsiella pneumoniae [24] = assay: Induction of drug resistance in colistin-resistant Klebsiella pneumoniae B9 assessed as lipid A modification of LPS at 5 uM incubated for 8 hrs by MALDI-TOF analysis; assay type: functional, organism-based
Method in brief: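 K. pneumoniae B9 grown 18 h at 37 °C in CAMHB, subcultured to 1×10^6 CFU in 120 mL CAMHB. Left untreated or dosed at 5 μM for 8 h, in duplicate. Cells pelleted, washed with endotoxin-free water, and extracted on-plate with 70% citric acid at 110 °C for 30 min. Norharmane matrix applied, then MALDI-TOF in negative ion mode.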

O=C1Nc2cc(Br)ccc2/C1=C1/Nc2cc(Cl)ccc2/C1=N\O
MIC (Klebsiella pneumoniae [1]): > 200 µM | MIC (Klebsiella pneumoniae [2]): 0.5 µg/mL | fold change (FC) (Klebsiella pneumoniae [3]): 1024 | MIC (Klebsiella pneumoniae [4]): 1 µg/mL | fold change (FC) (Klebsiella pneumoniae [5]): 256 | MIC (Klebsiella pneumoniae [6]): 16 µg/mL | fold change (FC) (Klebsiella pneumoniae [7]): 32 | MIC (Klebsiella pneumoniae [8]): 1 µg/mL | MIC (Klebsiella pneumoniae [9]): 2 µg/mL | MIC (Klebsiella pneumoniae [10]): 2 µg/mL | MIC (Klebsiella pneumoniae [11]): 1 µg/mL | Activity (Acinetobacter baumannii [12]): inactive | Activity (Escherichia coli [13]): inactive | Activity (Pseudomonas aeruginosa [14]): inactive | MIC (Acinetobacter baumannii [15]): > 16 µg/mL | MIC (Pseudomonas aeruginosa [16]): > 16 µg/mL | MIC (Escherichia coli [17]): 2 µg/mL | Activity (Klebsiella pneumoniae [18]): inactive | log(activity) (Klebsiella pneumoniae [19]): 1 | log(activity) (Klebsiella pneumoniae [20]): 2 | log(activity) (Klebsiella pneumoniae [21]): 1 | Activity (Klebsiella pneumoniae [22]): Active | Activity [23]: Non-Toxic | Activity (Klebsiella pneumoniae [24]): inactive
